Reference: ChEMBL document CHEMBL1156114 (Bioorg Med Chem Lett, 2009)

Legend:
Thymidine kinase = target: T1, Thymidine kinase (Varicella-zoster virus, UniProt P0C0E6); test: Displacement of [CH3-3H]deoxythymidine from Varicella zoster virus recombinant thymidine kinase after 30 mins; design: species or system Human alphaherpesvirus 3
T1 sequence (P0C0E6 whole entry): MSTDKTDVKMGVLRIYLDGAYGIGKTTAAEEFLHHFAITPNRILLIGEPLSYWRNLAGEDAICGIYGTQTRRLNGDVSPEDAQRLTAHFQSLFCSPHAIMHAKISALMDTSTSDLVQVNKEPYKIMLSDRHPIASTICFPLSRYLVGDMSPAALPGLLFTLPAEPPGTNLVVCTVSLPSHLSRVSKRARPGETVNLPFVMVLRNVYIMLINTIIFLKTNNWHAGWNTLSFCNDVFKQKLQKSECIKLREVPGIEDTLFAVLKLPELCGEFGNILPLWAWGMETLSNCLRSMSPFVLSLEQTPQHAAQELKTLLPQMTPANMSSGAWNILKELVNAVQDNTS
Outline: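 Inhibition of VZV TK phosphorylation of 1 µM [CH3-3H]dThd (0.1 µCi) in 50 mM Tris-HCl pH 8.0, 2.5 mM MgCl2, 10 mM DTT, 2.5 mM ATP, 10 mM NaF, 1 mg/mL BSA. Reaction started with enzyme, 37 °C for 30 min. Product captured on DE-81 discs, washed in ammonium formate then ethanol, and counted by scintillation. IC50 is the concentration inhibiting phosphorylation by 50%.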

Human alphaherpesvirus 3 [1] = test: Antiviral activity against thymidine kinase deficient Varicella zoster virus 07/1 infected human HEL cells assessed as reduction in viral plaque formation after 5 days; format: functional, organism-based; conditions: Human alphaherpesvirus 3, 07/1, HEL, 120 h
Outline: (§1)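 Confluent HEL cells infected with VZV at 20 PFU/well for 2 h. Residual virus removed, then compound added at varying concentrations in duplicate. Plaques counted after 5 days.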

[2] = target: T2, Thymidine kinase (Varicella-zoster virus) (UniProt P0C0E6); test: Ratio of Vmax to Km for Varicella zoster virus recombinant thymidine kinase; conditions: Human alphaherpesvirus 3
T2 sequence (whole entry): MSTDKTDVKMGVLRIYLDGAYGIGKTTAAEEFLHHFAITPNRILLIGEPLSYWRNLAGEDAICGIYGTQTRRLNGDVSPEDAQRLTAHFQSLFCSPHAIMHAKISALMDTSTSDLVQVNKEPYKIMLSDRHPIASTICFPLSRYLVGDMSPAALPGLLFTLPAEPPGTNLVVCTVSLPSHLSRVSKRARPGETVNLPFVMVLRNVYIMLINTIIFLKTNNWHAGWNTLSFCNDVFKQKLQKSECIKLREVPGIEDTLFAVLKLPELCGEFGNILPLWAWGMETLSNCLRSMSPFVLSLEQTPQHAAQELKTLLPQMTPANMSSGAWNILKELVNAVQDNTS
Outline: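 Km and Vmax for each compound as VZV TK substrate, from monophosphate formation at 0.5, 2, 5 and 12.5 µM compound. Enzyme in Tris-HCl pH 8 with 2.5 mM ATP and MgCl2, 37 °C, 60 min. Product quantified by reversed-phase HPLC with fluorescence detection (ex 340/em 415 nm).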

[3] = Cytotoxicity against human HEL cells assessed as alteration of cell morphology by microscopy; format: cell-based
Outline: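 Confluent human embryonic lung (HEL) cell cultures, run in parallel with a VZV plaque-reduction assay. Compound added at varying concentrations in duplicate. Cells were examined by microscope for altered morphology. MCC is the lowest compound concentration that gives a microscopically detectable change in cell morphology.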

Human alphaherpesvirus 3 [4] = test: Antiviral activity against Varicella zoster virus OKA infected human HEL cells assessed as reduction in viral plaque formation after 5 days; format: functional, cell-based; conditions: Human alphaherpesvirus 3, strain Oka vaccine, 120 h; outline: as §1
Human alphaherpesvirus 3 [5] = test: Antiviral activity against Varicella zoster virus YS infected human HEL cells assessed as reduction in viral plaque formation after 5 days; format: functional, organism-based; conditions: Human alphaherpesvirus 3, YS, 120 h
Outline: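 Confluent HEL cells infected with VZV at 20 PFU/well for 2 h. Residual virus removed, then compound added at varying concentrations in duplicate. Plaques counted after 5 days. EC50 is the concentration reducing plaque formation by 50% versus untreated controls.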

[6] = substrate: CCCCCc1ccc(-c2cc3cn([C@@H]4O[C@H](CO)[C@@H](O)[C@@H]4F)c(=O)nc3o2)cc1; test: (§2) Activity at Varicella zoster virus recombinant thymidine kinase assessed as 5-monophosphate BCNA formation after 60 mins by HPLC; conditions: Human alphaherpesvirus 3
Outline: (§3)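 VZV TK (1.5 pg) in 50 mM Tris-HCl pH 8, 2.5 mM MgCl2, 10 mM DTT, 2.5 mM ATP, 10 mM NaF; compound at 0.5, 2, 5 and 12.5 µM in DMSO; 37 °C for 60 min. Stopped in ice-cold methanol and centrifuged. Reversed-phase HPLC with ion-pairing phosphate buffer/acetonitrile gradient; nucleoside and 5'-monophosphate quantified by fluorescence (ex 340, em 415 nm).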

[7] = substrate: CCCCCc1ccc(-c2cc3cn([C@@H]4O[C@H](CO)[C@@H](O)C4(F)F)c(=O)nc3o2)cc1; test: as §2; conditions: Human alphaherpesvirus 3; outline: as §3
[8] = substrate: CCCCCc1ccc(-c2cc3cn([C@H]4C[C@H](O)[C@@H](CO)O4)c(=O)nc3o2)cc1; test: as §2; conditions: Human alphaherpesvirus 3; outline: as §3
[9] = substrate: CCCCCc1ccc(-c2cc3cn([C@@H]4O[C@H](CO)[C@@H](O)[C@H]4F)c(=O)nc3o2)cc1; test: as §2; conditions: Human alphaherpesvirus 3; outline: as §3

For `CCCCCc1ccc(-c2cc3cn([C@@H]4O[C@H](CO)[C@@H](O)[C@H]4F)c(=O)nc3o2)cc1`, the IC50 (Thymidine kinase) was 2.7 µM, the EC50 (Human alphaherpesvirus 3 [1]) was > 20 µM and the Ratio [2] was 7.2. For the same molecule, the MCC [3] was > 50 µM and the EC50 (Human alphaherpesvirus 3 [4]) was 0.75 µM.

With `CCCCCc1ccc(-c2cc3cn([C@@H]4O[C@H](CO)[C@@H](O)C4(F)F)c(=O)nc3o2)cc1` the IC50 (Thymidine kinase) was 13 µM, the EC50 (Human alphaherpesvirus 3 [5]) was 6.7 µM and the EC50 (Human alphaherpesvirus 3 [1]) was > 50 µM. The Ratio [2] was 14, the MCC [3] was ≥ 50 µM and the EC50 (Human alphaherpesvirus 3 [4]) was 1.5 µM.

In the case of `CCCCCc1ccc(-c2cc3cn([C@H]4C[C@H](O)[C@@H](CO)O4)c(=O)nc3o2)cc1` [CF1743], the IC50 (Thymidine kinase) is reported as 3.3 µM and the MCC [3] is reported as ≥ 50 µM.

With `CCCCCc1ccc(-c2cc3cn([C@@H]4O[C@H](CO)[C@@H](O)[C@@H]4F)c(=O)nc3o2)cc1` the IC50 (Thymidine kinase) was 38 µM, the EC50 (Human alphaherpesvirus 3 [5]) was 0.011 µM and the EC50 (Human alphaherpesvirus 3 [1]) was > 50 µM. For the same molecule, the Ratio [2] was 45, the MCC [3] was > 50 µM and the EC50 (Human alphaherpesvirus 3 [4]) was 0.007 µM.

B1: Thymidine kinase (Varicella-zoster virus), P0C0E6 (protein)
chain: MSTDKTDVKMGVLRIYLDGAYGIGKTTAAEEFLHHFAITPNRILLIGEPLSYWRNLAGEDAICGIYGTQTRRLNGDVSPEDAQRLTAHFQSLFCSPHAIMHAKISALMDTSTSDLVQVNKEPYKIMLSDRHPIASTICFPLSRYLVGDMSPAALPGLLFTLPAEPPGTNLVVCTVSLPSHLSRVSKRARPGETVNLPFVMVLRNVYIMLINTIIFLKTNNWHAGWNTLSFCNDVFKQKLQKSECIKLREVPGIEDTLFAVLKLPELCGEFGNILPLWAWGMETLSNCLRSMSPFVLSLEQTPQHAAQELKTLLPQMTPANMSSGAWNILKELVNAVQDNTS
With B1 the Km [6] was 1.11 µM, the Vmax [6] was 50 µM/h and the Km [7] was 0.95 µM. It also gave a Vmax [7] of 14 µM/h, a Km [8] of 1.58 µM and a Vmax [8] of 22 µM/h. It also gave a Km [9] of 0.47 µM and a Vmax [9] of 3.4 µM/h.
